Measured values reported in ChEMBL document CHEMBL4138048, “Synthesis of substituted 2H-benzo[e]indazole-9-carboxylate as a potent antihyperglycemic agent that may act through IRS-1, Akt and GSK-3β pathways” (Medchemcomm, 2017).
The source made the active and inactive calls. The rule behind the calls is not given here.

Columns and labels:
Mus musculus [1] = assay: Antihyperglycemic activity in db/db mouse assessed as increase in HDL-C level at 10 mg/kg, po qd for 15 days; format: functional
Procedure, shortened: (§1)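 db/db mice given 3, 10 or 30 mg/kg orally once a day for 15 consecutive days, alongside vehicle controls. Serum triglyceride, total cholesterol, HDL-C and insulin measured, along with fasting blood glucose. Expressed as mean % change in 5 animals per group versus control.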

Mus musculus [2] = assay: Antihyperglycemic activity in db/db mouse assessed as reduction in triglyceride level at 10 mg/kg, po qd for 15 days; format: functional; set-up: scale not given: the % may be the effect or the level left; procedure, shortened: as §1
Mus musculus [3] = assay: Antihyperglycemic activity in db/db mouse assessed as reduction in fasting blood glucose level at 10 mg/kg, po qd for 15 days; format: functional; set-up: scale not given: the % may be the effect or the level left; procedure, shortened: as §1
Mus musculus [4] = assay: Antihyperglycemic activity in db/db mouse assessed as reduction in insulin level at 10 mg/kg, po qd for 15 days; format: functional; set-up: scale not given: the % may be the effect or the level left; procedure, shortened: as §1
Mus musculus [5] = assay: Antihyperglycemic activity in db/db mouse assessed as reduction in cholesterol level at 10 mg/kg, po qd for 15 days; format: functional; set-up: scale not given: the % may be the effect or the level left; procedure, shortened: as §1
Mus musculus [6] = assay: Antihyperglycemic activity in db/db mouse assessed as improvement on glucose tolerance by measuring blood glucose AUC level at 10 mg/kg, po qd for 15 days by oral glucose tolerance test; format: functional
Procedure, shortened: (§2)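 db/db mice dosed orally once daily for 15 consecutive days at 3, 10 or 30 mg/kg, with vehicle controls and pioglitazone at 10 mg/kg. Oral glucose tolerance tests on day 10 and day 15. Overall improvement in glucose tolerance calculated against vehicle control. Mean % change in 5 animals per group.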

Mus musculus [7] = assay: Antihyperglycemic activity in db/db mouse assessed as improvement on glucose tolerance by measuring blood glucose AUC level at 10 mg/kg, po qd for 10 days by oral glucose tolerance test; format: functional; procedure, shortened: as §2
Mus musculus [8] = assay: Antihyperglycemic activity in db/db mouse assessed as reduction in blood glucose level at 10 mg/kg, po qd and measured on day 4 by oral glucose tolerance test; format: functional, organism-based
Procedure, shortened: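 Type 2 diabetic db/db mice dosed orally once a day for 15 days at 3, 10 or 30 mg/kg, with pioglitazone at 10 mg/kg as standard. Blood glucose measured daily and profile compared with vehicle-treated animals. Mean % change in 5 animals per group.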

L6 = assay: Stimulation of [3H]2-deoxyglucose uptake in rat L6 cells at 10 uM incubated for 16 hrs by scintillation counting method; format: functional, cell-based
Procedure, shortened: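 L6 myotubes incubated with the compound […]; insulin at 100 nM for 20 min served as the positive control. Uptake of ³H-2-deoxyglucose measured and expressed as fold stimulation relative to the control condition.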

SMILES: CCc1ccc(CCOc2ccc(CC3SC(=O)NC3=O)cc2)nc1 (stereo not given) [PIOGLITAZONE]
- Activity (Mus musculus [1]): 23.9%
- Activity (Mus musculus [2]): 9.58%
- Activity (Mus musculus [3]): 59.1%
- Activity (Mus musculus [4]): 58.1%
- Activity (Mus musculus [5]): 15.1%
- Activity (Mus musculus [6]): 45.4%
- Activity (Mus musculus [7]): 34.8%
- Activity (Mus musculus [8]): Active

SMILES: COC(=O)c1c(S(C)(=O)=O)cc(-c2ccc(C)cc2)c2c1-c1cn(-c3ccccc3)nc1CC2
- Activity (L6): inactive

SMILES: COC(=O)c1c(SC)cc(-c2ccc(F)cc2)c2c1-c1cn(-c3ccccc3)nc1CC2
- Activity (L6): inactive
